Screening results from PubChem BioAssay.
A1 inh – caspase 3/7 activation in MEF A1-2A-BIM cells, primary screen, A1 inhibitor project, cell-based, luminescence, HTS. Caspase-Glo 3/7 luminescence, 3 h; percent of clofoctol response, vehicle zero. caspase activation, % (concentration not given with the values). 330,000 compounds, 0.066% hits;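 active = over half of replicate activation scores above 10%, or exactly half above 10 with the replicate mean above 10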
XBP1 UPR activ – activators of adaptive XBP1 UPR arm, primary screen, cell-based, CHO-XBP1 luciferase reporter, luminescence, uHTS; IRE1-XBP1 UPR activation; percent of tunicamycin response, DMSO as zero; activation, % at 20 µM; 330,000 compounds, 0.33% hits;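 active = versus positive control, 20 µM dose yields 30% or more activation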;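 also: 100% = tunicamycin at 10 µg/mL and 0% = DMSO only wells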
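Material: IRE1-XBP1 luciferase reporter CHO line / Quantity: one thousand reporter cells per well / Buffer or medium: F12 with 10% serum / Compound: 20 µM single concentration, DMSO 1% / Times: 6 h treatment, 37 °C / Detection: Steady-Glo luciferase glow luminescence, 10 min after reagent addition / Benchmarks: tunicamycin high, DMSO low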
CHOP UPR activ – activators of apoptotic CHOP UPR arm, primary screen, cell-based, CHO-CHOP luciferase reporter, luminescence, uHTS; 330,000 compounds, 0.34% hits; activation, % at 10 µM; UPR activation; percent of tunicamycin response over DMSO baseline;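 active = at 10 µM dose, activation of 40% or more, normalized to positive control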;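 also: 100% = tunicamycin at 10 µg/mL and 0% = DMSO alone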
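Dosing – one dose, 10 µM in 0.5% DMSO · System – CHO-CHOP cells, stable luciferase reporter of PERK-eIF2a-CHOP signalling · Input – 500 cells/well · Control set – tunicamycin 10 µg/mL final as positive, DMSO-only wells as negative · Timing – 6 h compound treatment, 37 °C · Measure – % activation vs tunicamycin · Technique – luminescence read with Steady-Glo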
CHOP inh – inhibitors of CHOP promoter induction, primary screen, cell-based, unfolded protein response, luciferase reporter; CHO-K1 CHOP-promoter luciferase, tunicamycin-induced, 15-18 h; inhibition, % at 10 µM; 220,000 compounds, 3.8% hits; AID 2732, 2010;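 active = compounds that reduced the stress-induced luciferase reporter signal by more than about 70% of percent inhibition, limit read from the data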;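 also: 0% = tunicamycin plus vehicle and 100% = wells without tunicamycin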
* = called active by the depositor; . = no result given. The entries come from a sample that favours hits as a whole.

SMILES	A1 inh	XBP1 UPR activ	CHOP UPR activ	CHOP inh
Cn1c(=O)c2c(O)c(C=NCc3ccccc3)c(=O)n(C)c2n(C)c1=O	0.5	-4.0	-0.6	-13.0
CCOC(=O)C1=C(C)N(C)C(C)=C(C(=O)OCC)C1c1ccc(C(=O)OC)cc1	0.8	-1.7	-1.0	28.4
COc1ccc(C(=O)CC(=O)c2ccc(F)cc2)cc1	-1.8	4.1	3.8	.
CCOc1ccc(-c2[nH]ncc2Oc2ccccc2OCC)c(O)c1	-0.5	2.9	-0.6	80.0*
CCC(C)(C)c1ccc(OCCCC[n+]2ccc(C)cc2)c(C(C)(C)CC)c1	0.3	19.0	-0.3	76.2*
CCCCCN1C=CC(=C2C(=O)c3ccccc3C2=O)C=C1	-7.0	-12.4	-9.5	98.0*
CC1CC(=O)c2c(cc3c(-c4c(O)cc(O)c5c(O)c6c(cc45)OC(C)CC6=O)c(O)cc(O)c3c2O)O1 (stereo not drawn)	0.1	13.6	10.1	82.0*
Cc1cc(N/N=C/c2ccc(O)cc2O)c2ccccc2n1	-0.1	-2.3	3.1	.
COc1ccc(N(Cc2ccccc2)S(=O)(=O)c2cccc(C(=O)NCC3CCCO3)c2)cc1 (stereo not drawn)	.	-3.6	0.1	.
CCOC(=O)/C(C#N)=C/c1c(Oc2cccc(C)c2)nc2ccccn2c1=O	0.4	-1.7	1.1	16.7
Cc1ccccc1NC(=O)C(Cl)=C(Cl)Cl	0.1	2.1	-0.9	-24.8
CCn1c(COC(=O)CNC(=O)c2cc(OC)c(OC)c(OC)c2)nc2cc(S(=O)(=O)N(C)C)ccc21	0.9	-2.7	-1.5	.
CCCCNC(=S)N(C)/N=C/c1c(F)c(F)c(F)c(F)c1F	0.3	-0.6	-0.9	21.9
CCOC(=O)c1ccccc1NC(=O)c1cncc(Br)c1	.	.	.	72.9*
FC(F)(F)c1cccc(N2CCN(C(=S)NC3CCCC3)CC2)c1	0.1	1.5	-0.2	81.0*
COc1cccc(CNC(=O)Cn2c(=O)n(CCC(=O)N3CCCCC3)c(=O)c3sccc32)c1	0.7	-4.3	-1.3	.
Cn1cc(C(c2ccccn2)c2cn(C)c3ccccc23)c2ccccc21	-0.5	-0.1	-0.5	77.6*
Cc1ccc(NC(=O)C2CCN(S(=O)(=O)c3ccc4ccccc4c3)CC2)nc1	.	3.1	6.4	.
CN(C)S(=O)(=O)c1ccc(N2CCCC2)c(C(=O)Nc2ccc(C(N)=O)cc2)c1	-0.5	1.7	1.5	.
COc1ccc(NC(=O)CC2C(=O)N(c3ccc(Cl)cc3)C(=S)N2NC(=O)c2cccc(F)c2)cc1 (stereo not drawn)	0.2	-0.9	3.1	83.7*
Cc1nnsc1Sc1ccccc1	0.0	-2.1	1.3	-1.8
CCOC(=O)c1ccccc1NC(=O)COc1ccccc1	-0.5	-0.9	-1.4	84.5*
Cc1cc(C(=O)CSc2nc3ccccc3[nH]2)c(C)n1CC1CCCO1 (stereo not drawn)	-1.9	-3.9	-3.0	73.8*
COC(=O)c1ccc(NC(=S)N2CCN(Cc3ccc(Cl)cc3)CC2)cc1	-0.2	-2.4	-2.7	89.2*
CC(=O)Nc1ccc(NC(=O)C(C)OC(=O)c2c(NC(C)=O)sc(C)c2C)cc1 (stereo not drawn)	-2.0	1.2	-0.1	.
SMILES	A1 inh	XBP1 UPR activ	CHOP UPR activ	CHOP inh
Cc1ccc(OCC(=O)N/N=C\c2cn(Cc3ccccc3)c3ccccc23)cc1C	0.0	-1.6	5.0	63.8
CCOC(=O)Cc1csc(NC(=O)c2c(O)c3ccccc3n(CC(C)C)c2=O)n1	-0.4	4.1	16.0	85.0*
O=C(O)c1ccc(COc2ccc(CO)cc2Cl)cc1	-2.4	4.2	1.8	3.6
Cc1nc([N+](=O)[O-])c(Br)n1CC(=O)c1ccccc1	-0.4	-2.2	5.0	-96.8
CCOc1ccccc1OCC(O)CNC (stereo not drawn)	0.3	-0.4	1.1	71.7*
O=[N+]([O-])c1ccc(OCc2cccc(COc3ccc([N+](=O)[O-])cc3)n2)cc1	1.2	10.8	-0.2	83.0*
O=C(NCCc1ccccc1)C(c1ccc(F)cc1)N(C(=O)c1csnn1)C1CC1 (stereo not drawn)	0.2	-0.6	-0.7	.
COc1ccc2[nH]c3c(c2c1)CCn1c-3nc2ccccc2c1=O	-4.0	-3.1	1.7	70.8*
CCc1c(C(=O)Nc2ccncc2)csc1C	0.9	-0.6	-1.8	70.8*
CCc1ccc2nc(N3C(=O)C(O)=C(C(=O)c4ccco4)C3c3cccs3)sc2c1 (stereo not drawn)	-6.5	6.0	2.8	80.2*
N#Cc1c(N)n(CCCN2CCOCC2)c2nc3ccccc3nc12	-1.0	-2.0	-1.7	.
CCCN1C(C)C(C(=O)OCC)=CN(Cc2cccc(I)c2)S1(=O)=O (stereo not drawn)	.	-2.4	1.4	.
CN(CC(=O)Nc1ccc(Cl)c(C(F)(F)F)c1)C(=O)c1ccc2c(c1)NC(=O)CS2	-0.4	-2.7	-3.4	.
Cc1cccc(NC(=O)CNc2cc(C)ccc2C)c1	-1.8	0.1	2.6	77.3*
O=C(O)CCSc1ncnc2sc(-c3ccccc3)cc12	-2.5	-5.0	-8.8	88.9*
Cc1nn(C(=O)c2cccs2)c(C)c1CN1C(=O)c2ccccc2C1=O	1.3	14.7	4.3	81.0*
Cc1oc(C)c2c(=O)ccc3c(c12)OC(N)=C(C#N)C3c1ccccc1Cl (stereo not drawn)	-0.3	-2.0	0.4	81.4*
Cc1ccc(C(=O)Nc2nc(C(C)(C)C)cs2)s1	-1.0	12.1	3.1	77.0*
CCC(=O)N1c2ccc(S(=O)(=O)NCCc3ccc(OC)c(OC)c3)cc2CC1C (stereo not drawn)	-0.3	-1.4	-0.9	.
CC(C)CCOc1ccc(Cl)cc1CN1CCOCC1	-1.3	2.2	1.0	82.9*
CC(NC(=O)CN1CCOCC1)c1ccc(F)cc1 (stereo not drawn)	0.0	-3.7	1.1	.
Cc1ccc(/C=N/Nc2ccnc3cc(Cl)ccc23)c(C)c1	-0.7	22.1	25.6	104.8*
C[C@H](CO)N1C[C@H](C)[C@@H](CN(C)S(=O)(=O)c2cn(C)cn2)Oc2ccc(NS(=O)(=O)c3ccccc3)cc2C1=O	0.0	1.8	1.3	.
Cc1onc(-c2ccccc2Cl)c1C(=O)Nc1cccc(S(=O)(=O)NC2=NCCC2)c1	-1.0	-1.7	1.1	.
O=C(COC(=O)/C=C/c1ccc2c(c1)OCO2)NC1CC1	-1.0	-0.5	-1.4	33.4
CC(=O)Nc1ccc(NC(=O)CSc2nnc(-c3cccs3)n2N)cc1	1.2	-2.7	0.7	.
Cc1ccc(C(=O)N/N=C\c2cc3c(cc2Br)OCO3)s1	0.0	7.5	6.0	92.9*
Cc1cccc(-c2noc(CCC(=O)NCCc3ccccc3)n2)c1	-0.8	-0.9	-2.3	.
O=C(O)c1cc(NN=Nc2ccc(Br)cc2)cc([N+](=O)[O-])c1	0.4	-0.7	1.5	3.6
CCOC(=O)c1c(C)[nH]c(C(=O)COC(=O)C2CC2)c1C	.	6.0	7.3	.
